{"source": "paper PMC9257745", "about": "(Molecular Pharmaceutics, 2022)", "key": {"healthy ddy mice": {"system": "healthy ddy mice", "assay": "Hypoglycemic effect, blood glucose after subcutaneous administration to mice", "assay_type": "in vivo, mouse", "conditions": "38 μg/kg insulin, 16 h-fasted healthy male ddy mice, mean ± S.E of 4–7 experiments"}, "trypsin": {"system": "trypsin", "assay": "Tryptic digestion assay", "assay_type": "in vitro ADME", "conditions": "pH 8", "how_it_was_run": "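Peptide at 150 μM incubated with trypsin (substrate:enzyme 5000:1) at 37 °C in 100 mM Tris–HCl, pH 8.0. Aliquots taken at intervals and quenched with 1 M HCl. Remaining peptide measured by RP-HPLC and plotted as natural log against time, n = 3.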"}, "mouse SA (MSA)": {"molecular_target": "mouse SA (MSA) (Mus musculus, UniProt P07724)", "sequence (P07724 25-608)": "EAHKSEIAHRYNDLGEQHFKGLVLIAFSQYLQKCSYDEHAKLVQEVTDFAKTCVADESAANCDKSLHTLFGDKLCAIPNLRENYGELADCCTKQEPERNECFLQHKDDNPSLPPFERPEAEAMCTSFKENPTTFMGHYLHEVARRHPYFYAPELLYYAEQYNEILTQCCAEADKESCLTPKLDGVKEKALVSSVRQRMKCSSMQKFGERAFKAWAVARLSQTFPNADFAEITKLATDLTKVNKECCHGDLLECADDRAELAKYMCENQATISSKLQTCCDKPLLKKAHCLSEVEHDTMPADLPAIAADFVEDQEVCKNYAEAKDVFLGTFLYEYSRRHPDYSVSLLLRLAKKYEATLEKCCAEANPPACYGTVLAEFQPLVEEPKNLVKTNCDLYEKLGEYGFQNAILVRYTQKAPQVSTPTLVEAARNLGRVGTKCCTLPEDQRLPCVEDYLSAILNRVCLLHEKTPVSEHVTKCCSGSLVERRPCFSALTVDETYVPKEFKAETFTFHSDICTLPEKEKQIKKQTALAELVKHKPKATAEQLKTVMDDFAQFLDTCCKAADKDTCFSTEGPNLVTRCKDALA", "assay": "FACS binding specificity of peptide-displayed yeast cells, mouse albumin", "conditions": "biotinylated SA, streptavidin-APC, flow cytometer", "how_it_was_run": "(§1)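 Yeast grown in SDCAA at 30 °C for 16 h, then in SG/RCAA at 20 °C for 24 h to display the peptide. Cells labelled 1 h with mouse anti-FLAG and biotinylated albumin, washed in PBST, then stained 1 h with Alexa-488 goat anti-mouse IgG (display) and streptavidin-APC (albumin binding). Fluorescence read by flow cytometry.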"}, "albumin of rat": {"molecular_target": "albumin of rat (Rattus norvegicus, UniProt P02770)", "sequence (P02770 25-608)": "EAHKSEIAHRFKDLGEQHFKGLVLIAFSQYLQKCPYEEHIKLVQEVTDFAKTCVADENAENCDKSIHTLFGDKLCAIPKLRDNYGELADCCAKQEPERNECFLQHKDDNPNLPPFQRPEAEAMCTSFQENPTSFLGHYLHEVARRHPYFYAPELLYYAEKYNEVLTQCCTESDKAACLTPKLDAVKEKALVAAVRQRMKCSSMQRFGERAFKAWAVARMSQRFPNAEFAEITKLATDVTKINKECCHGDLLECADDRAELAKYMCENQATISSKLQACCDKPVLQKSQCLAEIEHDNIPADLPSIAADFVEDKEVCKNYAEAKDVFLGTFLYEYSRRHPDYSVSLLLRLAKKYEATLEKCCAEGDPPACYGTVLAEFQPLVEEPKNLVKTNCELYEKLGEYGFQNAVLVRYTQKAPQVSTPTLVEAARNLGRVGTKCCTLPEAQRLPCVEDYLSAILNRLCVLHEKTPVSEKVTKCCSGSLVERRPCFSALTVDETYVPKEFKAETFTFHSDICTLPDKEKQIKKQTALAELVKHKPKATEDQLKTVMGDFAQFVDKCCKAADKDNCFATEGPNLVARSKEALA", "assay": "FACS binding specificity of peptide-displayed yeast cells, rat albumin", "conditions": "biotinylated SA, streptavidin-APC, flow cytometer", "how_it_was_run": "as §1"}, "[1]": {"molecular_target": "albumin of cynomolgus monkey (Macaca fascicularis, UniProt A2V9Z4)", "sequence (A2V9Z4 25-608)": "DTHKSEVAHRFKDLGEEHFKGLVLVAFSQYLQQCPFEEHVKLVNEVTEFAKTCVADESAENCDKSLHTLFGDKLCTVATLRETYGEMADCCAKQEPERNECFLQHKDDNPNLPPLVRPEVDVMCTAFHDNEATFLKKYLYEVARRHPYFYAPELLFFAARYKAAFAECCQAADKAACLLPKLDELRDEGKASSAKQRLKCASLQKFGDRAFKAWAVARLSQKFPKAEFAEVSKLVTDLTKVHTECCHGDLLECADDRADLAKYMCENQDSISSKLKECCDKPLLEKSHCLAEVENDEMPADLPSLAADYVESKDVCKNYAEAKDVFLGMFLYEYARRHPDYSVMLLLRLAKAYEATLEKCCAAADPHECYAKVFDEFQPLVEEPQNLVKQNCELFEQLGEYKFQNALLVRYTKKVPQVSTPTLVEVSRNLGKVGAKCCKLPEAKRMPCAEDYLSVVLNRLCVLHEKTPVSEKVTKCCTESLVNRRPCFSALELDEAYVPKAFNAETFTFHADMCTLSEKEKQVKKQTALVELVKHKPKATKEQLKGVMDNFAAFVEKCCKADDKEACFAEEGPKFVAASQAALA", "assay_type": "binding", "conditions": "yeast-displayed peptide, biotinylated SA, streptavidin-APC, flow cytometer", "how_it_was_run": "as §1"}, "fatty acid-free HSA": {"molecular_target": "fatty acid-free HSA (Homo sapiens, UniProt P02768)", "assay": "SPR binding to immobilized HSA", "conditions": "fatty acid-free HSA immobilized on CM5 sensor chip"}, "human SA (HSA)": {"molecular_target": "human SA (HSA) (Homo sapiens, UniProt P02768)", "assay": "FACS binding specificity of peptide-displayed yeast cells, human albumin", "conditions": "biotinylated SA, streptavidin-APC, flow cytometer", "how_it_was_run": "as §1"}}, "note": "Bridge positions count the residues as written; N and C are the ends.", "data": [{"substance": "insulin: Recombinant human insulin", "values": [{"measurement": "Time of peak of hypoglycemic effect after administration", "setting": "healthy ddy mice", "result": 1, "unit": "h"}]}, {"substance": "Ac-GVNFGVVLFRGELAALKAKLAALKAY-NH2 (N-terminus assumed) [AY-VE-dN]", "values": [{"measurement": "half-life at 150 μM", "setting": "trypsin", "result": "6.3 ± 0.4", "unit": "min"}]}, {"substance": "Ac-CAAELAALEAELAALEGVNFGVVLFRGELAALKAKLAALKAYC-NH2 (disulfide 1-43; N-terminus assumed) [AY-VE]", "values": [{"measurement": "Binding of yeast clone to albumin of mouse (FACS)", "setting": "mouse SA (MSA)", "result": "affinity"}, {"measurement": "Binding of yeast clone to albumin of rat (FACS)", "setting": "albumin of rat", "result": "no affinity"}, {"measurement": "half-life at 150 μM", "setting": "trypsin", "result": "190 ± 10", "unit": "min"}, {"measurement": "Binding of yeast clone to albumin of cynomolgus monkey (FACS)", "setting": "[1]", "result": "no affinity"}, {"measurement": "Kd", "setting": "fatty acid-free HSA", "result": "65 ± 39", "unit": "nM"}, {"measurement": "Binding of yeast clone to albumin of human (FACS)", "setting": "human SA (HSA)", "result": "affinity"}]}, {"substance": "Ac-ELAALEAELAALEGVNFGVVLFRGELAALKAKLAALKAY-NH2 (N-terminus assumed) [AY-VE-dS]", "values": [{"measurement": "half-life at 150 μM", "setting": "trypsin", "result": "56 ± 1", "unit": "min"}]}]}
